ChEMBL document CHEMBL3393029, “Preactivated oxazaphosphorines designed for isophosphoramide mustard delivery as bulk form or nanoassemblies: synthesis and proof of concept” (J Med Chem, 2015)

Legend:
[1] = system: Plasma; assay: Drug metabolism in mouse plasma assessed as 4-HO-IFO level measured after 2 hrs by HPLC-MS/MS method; assay type: ADME, cell-free
Procedure, shortened: (§1)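 Prodrugs, from acetonitrile stocks as bulk form or nano-assemblies, were incubated in mouse plasma at 37 °C for up to 24 h. 4-HO-IFO was trapped as its semicarbazone with semicarbazide (2 M in pH 7.4 buffer). It was quantified alongside the parent by isocratic C18 HPLC-ESI(+)-MS/MS with MRM, using hexamethyl phosphoramide as internal standard, over 50–5000 ng/mL. Results are given in ng/mL.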

[2] = system: Plasma; assay: Drug metabolism in mouse plasma assessed as 4-HO-IFO level measured after 2 to 24 hrs by HPLC-MS/MS method; assay type: ADME, cell-free; procedure, shortened: as §1
[3] = system: Plasma; assay: Drug metabolism in mouse plasma assessed as 4-HO-IFO release measured after 0.5 hrs by HPLC-MS/MS method; assay type: ADME, cell-free; procedure, shortened: as §1
[4] = Cytotoxicity against human RMS1 cells after 96 hrs by MTS assay; assay type: functional, cell-based; details: RMS1, 96 h
Procedure, shortened: (§2)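 Human Ewing sarcoma A673 and rhabdomyosarcoma RMS-1 cells were grown in DMEM or RPMI with 10% FCS, penicillin and streptomycin at 37 °C under 5% CO2. […] MTS was then added for 2–5 h and absorbance read at 490 nm. Six replicates per concentration; IC50 versus untreated cells.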

[5] = system: A673; assay: Cytotoxicity against human A673 cells after 96 hrs by MTS assay; assay type: functional, cell-based; details: A673, 96 h; procedure, shortened: as §2
[6] = system: KB; assay: Cytotoxicity against human KB cells; assay type: functional, cell-based
Procedure, shortened: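 KB3.1 was one of 12 human lines tested with nano-assembly formulations. Cells were seeded, then exposed after 24 h to 0.1–200 µM in DMEM or RPMI with 10% FBS at 37 °C and 5% CO2 for 72 h. MTS was read at 490 nm after 2–5 h. Six replicates per concentration; IC50 relative to untreated cells.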

[7] = Cytotoxicity against human RMS1 cells after 72 hrs by MTS assay; assay type: functional, cell-based; details: RMS1, 72 h; procedure, shortened: as §2
[8] = system: A673; assay: Cytotoxicity against human A673 cells after 72 hrs by MTS assay; assay type: functional, cell-based; details: A673, 72 h; procedure, shortened: as §2
[9] = system: Plasma; assay: Drug metabolism in mouse plasma assessed as 4-HO-IFO release measured after 4 hrs by HPLC-MS/MS method; assay type: ADME, cell-free; procedure, shortened: as §1
[10] = system: Plasma; assay: Drug metabolism in mouse plasma assessed as 4-HO-IFO release measured after 2 hrs by HPLC-MS/MS method; assay type: ADME, cell-free; procedure, shortened: as §1
[11] = system: Plasma; assay: Drug metabolism in mouse plasma assessed as 4-HO-IFO level measured after 6 hrs by HPLC-MS/MS method; assay type: ADME, cell-free; procedure, shortened: as §1

CC(C)CCCC(C)CCOC1CCOP(=O)(NCCCl)N1CCCl (configuration not stated)
Drug metabolism [1]: metabolite_detected
Stability [2]: Stable
Drug metabolism [3]: 200 ng/mL
IC50 [4]: 11.3 µM
IC50 [5]: 24.5 µM

CO[C@@H]1CCOP(=O)(NCCCl)N1CCCl (some centres not stated)
IC50 [6]: 20 µM

CC(C)=CCC/C(C)=C/COC1CCOP(=O)(NCCCl)N1CCCl (mixture of isomers)
Drug metabolism [1]: metabolite_detected
Stability [2]: Stable
IC50 [7]: 9.3 µM
IC50 [8]: 25.3 µM
Drug metabolism [9]: 350 ng/mL

CCCCCOC1CCOP(=O)(NCCCl)N1CCCl (mixture of isomers)
IC50 [7]: 5.3 µM
IC50 [8]: 17.7 µM

CC(C)=CCC/C(C)=C/CC/C(C)=C/COC1CCOP(=O)(NCCCl)N1CCCl (mixture of isomers)
Drug metabolism [1]: metabolite_detected
Stability [2]: Stable
Drug metabolism [3]: 700 ng/mL

COC1CCOP(=O)(NCCCl)N1CCCl (mixture of isomers)
Drug metabolism [1]: metabolite_detected
IC50 [7]: 3.8 µM
Drug metabolism [10]: 1250 ng/mL
IC50 [8]: 1.5 µM
Drug metabolism [11]: metabolite_detected

CO[C@H]1CCOP(=O)(NCCCl)N1CCCl (some centres not stated)
IC50 [6]: 22 µM
